CHOP inh: inhibitors of CHOP induction in ER stress response; AID 2732; 220,000 tested, 3.8% active; inhibition, % at 10 µM; CHO-K1 CHOP-promoter luciferase, tunicamycin-induced, 15-18 h;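 active means compounds that reduced the stress-induced luciferase reporter signal by more than about 70% of percent inhibition, limit read from the data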
S1P3 antagonist: antagonists of human S1P3 receptor. Q99500. CHO S1P3 NFAT-BLA reporter, FRET fluorescence, antagonist mode. inhibition, % at 4.98 µM. 170,000 tested, 0.27% active. AID 485;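 active means inhibition above the plate cutoff, the mean inhibition of test wells on that plate plus 3 SD, cut at about 28% in these data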;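 further: cells challenged with S1P at its EC80 of 0.8 µM; blue over green emission ratio from cleaved BLA substrate after 4 h stimulation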
MDM2 E3 inh: blocks human Mdm2 ubiquitin ligase activity. cell-based MDM2 ubiquitination luciferase reporter, 2 h; 0 = plate control, 100 = twice control, blank-subtracted. signal enhancement, % at 5 µM. 210,000 tested, 0.11% active. AID 1230;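 active means signal enhancement of 30% or more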;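 further: luminescence tracks abundance of the self-degrading MDM2-luciferase fusion protein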
Target sequence (Q00987 whole entry, looked up, the tested form may be a part): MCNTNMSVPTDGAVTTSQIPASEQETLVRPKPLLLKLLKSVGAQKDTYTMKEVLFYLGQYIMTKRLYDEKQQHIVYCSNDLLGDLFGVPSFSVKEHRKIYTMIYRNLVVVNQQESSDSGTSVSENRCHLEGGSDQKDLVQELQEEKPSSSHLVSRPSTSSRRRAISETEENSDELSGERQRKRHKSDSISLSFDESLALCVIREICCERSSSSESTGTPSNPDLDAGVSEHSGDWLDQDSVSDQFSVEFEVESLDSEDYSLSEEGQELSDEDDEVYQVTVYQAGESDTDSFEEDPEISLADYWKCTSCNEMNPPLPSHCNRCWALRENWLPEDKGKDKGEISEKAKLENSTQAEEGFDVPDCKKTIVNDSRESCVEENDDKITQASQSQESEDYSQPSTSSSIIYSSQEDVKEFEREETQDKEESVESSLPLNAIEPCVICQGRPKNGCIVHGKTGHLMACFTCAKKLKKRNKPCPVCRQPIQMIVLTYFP
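Material: stable MDM2–luciferase fusion reporter cells / Quantity: 2000 cells/well / Dosing: single 5 µM compound dose, 0.2% final DMSO / Buffer or medium: DMEM / Schedule: 4 h cell settling then 2 h compound exposure, 37 °C / Detection: luminescence with SteadyLite reagent, 15 min at room temperature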
Hsp70 activator: switches on Hsp70 transcription; 200,000 tested, 0.04% active; HeLa Hsp70 promoter luciferase reporter, luminescence; scaled: vehicle 0, proteasome-inhibitor control 100%; activation, % at 10 µM;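 active means activation above the mean across all tested compounds plus 3 SD, cutoff set per campaign, cut at about 5.5% in these data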
CHOP inh conf: confirmation of CHOP induction inhibitors. shares compounds with CHOP inh. CHO-CHOP promoter luciferase reporter, tunicamycin-induced, luminescence. inhibition, % at 10 µM. 2,100 tested, 45% active. AID 504437;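 active means mean of three repeat readings of reporter signal inhibition above a set limit, cut at about 70% in these data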
Numbers stand for hits; 0 = inactive; - = no result shown. In the library only some 4% were active in any assay of this set; here they are far more common.

SMILES | CHOP inh | S1P3 antagonist | MDM2 E3 inh | Hsp70 activator | CHOP inh conf
C=CCSc1n[nH]c(-c2ccc(OCCCC)cc2)n1 | 106 | 0 | 0 | 0 | 97
O=C1C2C3C=CC(CO)(O3)C2C(=O)N1c1ccccc1-c1ccccc1 (configuration not stated) | - | 0 | 0 | 0 | 0
CCOC(=O)c1ccc(Nc2ccc(-c3ccc(OC)c(OC)c3)nn2)cc1 | 102.0 | - | 0 | 0 | 0
O=C1c2ccccc2-c2onc3ccc(Oc4ccccc4)c1c23 | 106.3 | - | 0 | 0 | 83.8
CC1=CN2C(=N)/C(=C/c3ccc([N+](=O)[O-])o3)C(=O)N=C2S1 | 107 | 0 | 0 | 0 | 0
C#CC[N+]1(CC#Cc2ccc(C)cc2)CCCCC1 | 0 | 0 | - | 0 | -
CCCCCn1c(N2CCC(C(N)=O)CC2)nc2c1c(=O)[nH]c(=O)n2C | 0 | 0 | 0 | 0 | -
CS(=O)(=O)c1ccc(C(=O)OCC(=O)NC(=O)C2CCCCC2)cc1[N+](=O)[O-] | 97.0 | 0 | 0 | 0 | 0
O=C(NCCc1ccc(Cl)cc1)Nc1cccc(Cl)c1 | 99.5 | - | 0 | 0 | 0
COc1ccc(C(=O)NC(=S)NC(C)(C)C)cc1Br | 105.8 | - | 0 | 0 | 0
Cc1ccccc1OCC(=O)Nc1ccc2c(c1)n(C)c(=O)n2C | 0 | 0 | 0 | 0 | -
COc1cc([N+](=O)[O-])cc(/C=N/NC(=O)C(C)Nc2cccc3ccccc23)c1O (configuration not stated) | 0 | 0 | 0 | 0 | -
CN1CCN(NC(=O)c2ccc(F)cc2)CC1 | 0 | - | 0 | 0 | -
COc1cc(S(=O)(=O)NC2CCCCC2)ccc1Cl | 0 | 0 | 0 | 0 | -
COc1cc(C2CC(=O)OC3=C2C(=O)CC(C)(C)C3)cc(OC)c1OC (configuration not stated) | 0 | 0 | 0 | 0 | -
Cc1cc2c(cc1C)CSC(c1ccccc1O)SC2 | 108.3 | - | 0 | 0 | 110.7
COc1ccc(/C(C)=N\Nc2nc(-c3ccc(Cl)cc3)cc(C(F)(F)F)n2)cc1OC | 0 | 0 | 0 | 0 | -
CCOc1cc(NC(=S)NCCCN2CCOCC2)c(OCC)cc1NC(=O)c1ccc(C)cc1 | 0 | 0 | 0 | 0 | -
Cc1c(C(=O)OCC(=O)N2CC(=O)Nc3ccccc32)oc2ccc(Br)cc12 | 104.1 | - | 0 | 0 | 0
Cc1cc2c(cc1C)CSC(c1c(O)ccc3ccccc13)SC2 | 111.8 | - | 0 | 0 | 115.9
CN1CCC(NC(=S)Nc2cccc([N+](=O)[O-])c2)CC1 | 0 | 0 | 0 | 0 | -
CCOc1cccc(C(=O)Nc2cccc(-c3nnc(-c4ccc(C)cc4)o3)c2)c1 | 104.7 | 0 | 0 | 0 | 102.8
S=C(NCCc1ccc(Cl)cc1)Nc1ccc(Cl)cc1Cl | 104.8 | 0 | 0 | 0 | 94.8
O=C(N/C(=C/c1ccccc1)C(=O)N1CCCCCC1)c1ccccc1 | 0 | 0 | 0 | 0 | -
CCn1c(P(C)(=O)O)nc2cc(NC(=O)c3ccccc3Cl)ccc21 | 0 | 0 | 0 | 0 | -
SMILES | CHOP inh | S1P3 antagonist | MDM2 E3 inh | Hsp70 activator | CHOP inh conf
Cc1cc(Cl)c(S(=O)(=O)N2CCN(c3cccc(C)c3C)CC2)cc1OCC(N)=O | 107 | - | 0 | 0 | 0
CC1=C(C)/C(=N\OC(=O)/C=C/c2ccccc2)C=CC1=O | 104 | - | 0 | 0 | 0
COc1cc(OC)cc(-n2nnnc2SCC(=O)N2CCCc3ccccc32)c1 | 0 | 0 | 0 | 0 | -
CCOC(=O)C(C(=O)OCC)C(C(=O)OCC)N1CCOCC1 (configuration not stated) | 102.4 | - | 0 | 0 | 0
NS(=O)(=O)c1ccc(CCNC(=O)Cc2ccc(S(=O)(=O)N3CCCC3)s2)cc1 | 0 | 0 | 0 | - | -
CC(=O)Oc1ccc(N2C(=O)C3C4C=CC(CO)(O4)C3C2=O)cc1 (configuration not stated) | 0 | - | 0 | 0 | -
Clc1nssc1=Nc1ccc(Br)cc1 | 106 | 0 | 0 | 0 | 131
O=[N+]([O-])c1ccc(N2CCOCC2)cn1 | 0 | 0 | 0 | 0 | -
O=C(N=NC(=O)c1ccco1)c1ccc2c(O)n(N3C(=O)c4ccccc4C3=O)c(O)c2c1 | 0 | 0 | 0 | 0 | -
CC1=NOC(=O)/C1=C\c1ccc(-c2ccc(Br)cc2)o1 | 0 | 0 | 0 | 0 | -
CCCc1nc(NCc2ccco2)c(C#N)c2c1COC(C)(C)C2 | 104 | 0 | 0 | 0 | 0
OCCN1CCN(CC(O)COc2ccc(C34CC5CC(CC(C5)C3)C4)cc2)CC1 (configuration not stated) | 0 | 0 | 0 | 0 | -
NC(=S)N=Nc1c(O)[nH]c2c(Br)cc(Br)cc12 | 98.2 | 0 | 0 | 0 | 0
O=C1C(Nc2ccccc2)=C/C(=N/S(=O)(=O)c2cccs2)c2ccccc21 | 107.9 | 0 | 0 | 0 | 111.5
Cc1sc(NC(=O)c2ccccc2)c(C(c2ccc(Cl)cc2)N2CCN(CCO)CC2)c1C (configuration not stated) | 104 | 0 | 0 | 0 | 0
CCC(C)c1ccc(NC(=S)NCc2ccccc2OC)cc1 (configuration not stated) | 97 | 0 | 0 | 0 | 0
COc1ccccc1-c1cc(C(F)(F)F)nc(S(=O)(=O)CCCC(=O)N2CCOCC2)n1 | - | 0 | 0 | 0 | 0
NCCOc1ccc(C23CC4CC(CC(C4)C2)C3)cc1 | 104.6 | 0 | 0 | 0 | 0
Cc1ccc(N(c2ncnc(N)c2[N+](=O)[O-])C2CCCCC2)cc1 | 105 | - | 0 | 0 | 100
CCCc1ccc(Oc2c(-c3ccc(O)c(C)c3O)n[nH]c2C)cc1 | 105.7 | 0 | 0 | 0 | 0
COc1ccc(N=c2oc3ccc(OC)cc3cc2-c2nc3ccccc3[nH]2)cc1 | 101.9 | - | 0 | 0 | 107.0
CC(C(Sc1ccccc1N)c1ccccc1)[N+](=O)[O-] (configuration not stated) | 106 | 0 | 0 | - | 0
O=C(NNc1ccccc1Br)C(O)(c1cccc(C(F)(F)F)c1)c1cccc(C(F)(F)F)c1 | 103 | 0 | 0 | 0 | 118
COc1cccc(N=c2oc3ccc(OC)cc3cc2-c2nc3ccccc3[nH]2)c1 | 0 | - | 0 | 0 | -
Cc1cc(Nc2c(C)n(C)n(-c3ccccc3)c2=O)n2c(nc3ccccc32)c1C#N | 0 | - | 0 | 0 | -
SMILES | CHOP inh | S1P3 antagonist | MDM2 E3 inh | Hsp70 activator | CHOP inh conf
COc1cc(/C=N/N2CCN(C3c4ccccc4-c4ccccc43)CC2)ccc1O | 106.3 | - | 0 | 0 | 0
Nc1cc(-c2ccc(Cl)cc2)nn1S(=O)(=O)c1ccc(Cl)cc1 | 108.4 | - | 0 | 0 | 0
Cc1ccc2nc(-c3ccc(SCC(=O)Nc4nnc(C)s4)nc3)[nH]c2c1 | 105 | 0 | 0 | 0 | 0
CCSc1nc2ccccc2n1C(=O)/C=C/c1ccc(OC)c(OC)c1 | 105.0 | 0 | 64.6 | 0 | 113.7
COc1ccc(-c2c(C)nn(-c3ccccc3)c2N)cc1OC | 0 | - | - | 0 | -
Cc1cc(Cl)n2c(nc3cc(F)c(F)cc32)c1C#N | 105.3 | 0 | 0 | 0 | 123.6
CCN1C(=O)C=CC1=O | 0 | - | - | - | -
Cc1nn(Cc2c(Cl)cccc2Cl)c(C)c1NC(=O)c1cc(C(C)C)on1 | - | 0 | 0 | 0 | 96
CCOc1cccc(C(=O)Nc2cccc(-c3nnc(-c4ccccc4)o3)c2)c1 | 0 | 0 | 0 | 0 | -

Screening results from PubChem.
